Substrate in data set [1]: CN1CC=C(Oc2ccc3ccccc3c2)CC1
In words: (§1) Oxidation by bovine mono-amine oxidase B MAO-B. More on the design: species or system Bos taurus. The method, boiled down: (§2)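 Bovine liver mitochondrial MAO-B, partially purified, at 0.087 μM. Four substrate concentrations were used, from 500–62.5 μM solutions in 100 mM sodium phosphate, pH 7.4. Each was equilibrated 1 min at 37 °C before enzyme was added. Amino enone formation was read at 324 nm every 3 s for 2 min, in duplicate. Km and TN came from Lineweaver-Burk double-reciprocal plots of initial rates.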

Substrate in data set [2]: CCCCc1ccc(OC2=CCN(C)CC2)cc1
The data set is described as §1. Details: species or system Bos taurus. The method, boiled down: as §2

Substrate in data set [3]: CN1CC=C(Oc2cccc3ccccc23)CC1
The data set is described as §1. More on the design: species or system Bos taurus. The method, boiled down:
as §2

Substrate in data set [4]: CN1CC=C(Oc2ccccc2)CC1
The data set is described as §1. More on the design: species or system Bos taurus. The method, boiled down: as §2

Substrate in data set [5]: CN1CC=C(Oc2ccc(Cl)cc2Cl)CC1
The description is as §1. Details: species or system Bos taurus. The method, boiled down: as §2

Substrate in data set [6]: CN1CC=C(Oc2ccc(C(C)(C)C)cc2)CC1
Described as §1. Details: species or system Bos taurus. The method, boiled down:
as §2

Substrate in data set [7]: CN1CC=C(Cc2ccc3ccccc3c2)CC1
The description is as §1. More on the design: species or system Bos taurus. The method, boiled down: as §2

Substrate in data set [8]: CN1CC=C(Oc2ccc(-c3ccccc3)cc2)CC1
The data set is described as §1. More on the design: species or system Bos taurus. The method, boiled down: as §2

Substrate in data set [9]: CN1CC=C(Oc2ccc3ccccc3c2)CC1
The data set can be described thus: (§3) Oxidation by human mono-amine oxidase MAO-A. The method, boiled down:
(§4)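 MAO-A preparation was diluted 1:4 in 20 mM phosphate, pH 7.4, with 20% w/v glycerol and used at 0.17 μM. Four substrate concentrations were used, from 500–62.5 μM solutions in 100 mM sodium phosphate, pH 7.4, after 1 min at 37 °C. Initial rates were taken from the 324 nm amino enone absorbance, read every 3 s for 2 min, in duplicate. Km and TN came from double-reciprocal plots.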

Substrate in data set [10]: CN1CC=C(Cc2cc3ccccc3c3ccccc23)CC1
The data set is described as §3. The method, boiled down:
as §4

Substrate in data set [11]: CCCCc1ccc(OC2=CCN(C)CC2)cc1
Described as §3. The method, boiled down:
as §4

Substrate in data set [12]: CN1CC=C(Oc2cccc3ccccc23)CC1
Described as §3. The method, boiled down: as §4

Substrate in data set [13]: CN1CC=C(Oc2ccccc2)CC1
The description is as §3. The procedure, abridged: as §4

Substrate in data set [14]: CN1CC=C(Oc2cc3ccccc3c3ccccc23)CC1
The description is as §3. The procedure, abridged: as §4

Substrate in data set [15]: CN1CC=C(Oc2ccc(Cl)cc2Cl)CC1
Described as §3. The procedure, abridged:
as §4

Substrate in data set [16]: CN1CC=C(Oc2ccc(C(C)(C)C)cc2)CC1
The data set is described as §3. The method, boiled down: as §4

Substrate in data set [17]: CN1CC=C(Oc2ccc(-c3ccccc3)cc2)CC1
Described as §3. The procedure, abridged:
as §4

For 2 proteins, Km results are on record in ChEMBL document CHEMBL1127689, “Novel 4-(aryloxy)tetrahydropyridine analogs of MPTP as monoamine oxidase A and B substrates” (J Med Chem, 1994).

The Km is the substrate concentration at which the rate is half of its maximum.

B1: Amine oxidase [flavin-containing] B (Bos taurus) (protein)
chain: MSSKCDVVVVGGGISGMAAAKLLHDSGLNVIVLEARDRVGGRTYTLRNQKVKYVDLGGSYVGPTQNHILRLSKELGLETYKVNEVERLIHHTKGKSYPFRGSFPSVWNPITYLDHNNLWRTMDDMGREIPSDAPWKAPLAEQWDLMTMKELLDKICWTESSKQLAILFVNLCVTAEIHEVSALWFLWYVKQCGGTTRIFSTSNGGQERKFVGGSGQVSERIMDLLGDRVKLERPVIHIDQTGENVLVETLNHELYEAKYVISAVPPVLGMKIHFNPPLPMMRNQLITRVPLGSVIKSIVYYKEPFWRNMDYCGSMIIEGEEAPVAYALDDTKPDGSYPAIIGFILAHKARKLARLTKEERLKKLCDLYAKVLGSQEALHPVHYEEKNWCEEQYSGGCYTSYFPPGIMTQYGRVLRQPVGRIYFAGTETATHWSGYMEGAVEAGERAAREILHAMGKIPEDEIWLPEPESVDVPAKPITTTFLQRHLPSVPGLLKLIGLTTIFSATALGFLAHKRGLLVRI
For B1, the Km turned out to be 274 µM in data set [1]; 84 µM in data set [2]; 143 µM in [3]; 58 µM in [4]; 167 µM in data set [5]; 56 µM in data set [6]. The figures for the Michaelis constant (Km) in data set [7] and in [8] were 892 µM and 284 µM, respectively.

B2: Amine oxidase [flavin-containing] A (Homo sapiens) (protein)
chain: MENQEKASIAGHMFDVVVIGGGISGLSAAKLLTEYGVSVLVLEARDRVGGRTYTIRNEHVDYVDVGGAYVGPTQNRILRLSKELGIETYKVNVSERLVQYVKGKTYPFRGAFPPVWNPIAYLDYNNLWRTIDNMGKEIPTDAPWEAQHADKWDKMTMKELIDKICWTKTARRFAYLFVNINVTSEPHEVSALWFLWYVKQCGGTTRIFSVTNGGQERKFVGGSGQVSERIMDLLGDQVKLNHPVTHVDQSSDNIIIETLNHEHYECKYVINAIPPTLTAKIHFRPELPAERNQLIQRLPMGAVIKCMMYYKEAFWKKKDYCGCMIIEDEDAPISITLDDTKPDGSLPAIMGFILARKADRLAKLHKEIRKKKICELYAKVLGSQEALHPVHYEEKNWCEEQYSGGCYTAYFPPGIMTQYGRVIRQPVGRIFFAGTETATKWSGYMEGAVEAGERAAREVLNGLGKVTEKDIWVQEPESKDVPAVEITHTFWERNLPSVSGLLKIIGFSTSVTALGFVLYKYKLLPRS
Consider B2, for which the Km in [9] was 77 µM; in [10], 480 µM; in [11], 51 µM; in data set [12], 144 µM; in data set [13], 55 µM; in data set [14], 278 µM. For the same protein, the Km in [15] was 29 µM; in data set [16], 130 µM; in data set [17] it was 101 µM.
